The values below come from ChEMBL document CHEMBL1152754, “18F-labeled flavones for in vivo imaging of beta-amyloid plaques in Alzheimer's brains” (Bioorg Med Chem, 2009).

Activity calls are given as the source filed them. The rule behind the calls is not given here.

The first data set deals with Brain. Kind of data set: Biodistribution in ddY mouse brain at 18.5 kBq, iv after 2 mins. The class given is ADME, organism-based. The settings on record: in vivo. The procedure, abridged:
(§1)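 Normal ddY mice (5 weeks old, 22–25 g) received 18.5 kBq of 18F-labeled agent by tail-vein injection in 100 µL saline containing 5 µL ethanol. Killed under isoflurane anesthesia at each time point; organs removed and weighed, radioactivity gamma-counted. Expressed as %ID/g, mean ± SD of 4–5 mice per interval.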
On to `CN(C)c1ccc(-c2cc(=O)c3cc(OCC[18F])ccc3o2)cc1`, for which the Drug uptake is 4.17 % ID/g.

Regarding `CN(C)c1ccc(-c2cc(=O)c3cc(OCCOCC[18F])ccc3o2)cc1`, the Drug uptake is recorded as 3.54 % ID/g.

For `CN(C)c1ccc(-c2cc(=O)c3cc(OCCOCCOCC[18F])ccc3o2)cc1`, the Drug uptake came to 2.89 % ID/g.

A further data set has as its system Brain. Nature of the data set: Biodistribution in ddY mouse brain at 18.5 kBq, iv after 10 mins. The class given is ADME, organism-based. The settings on record: in vivo. A digest of the protocol: as §1
On to `CN(C)c1ccc(-c2cc(=O)c3cc(OCC[18F])ccc3o2)cc1`, for which the Drug uptake is reported as 3.62 % ID/g.

As for `CN(C)c1ccc(-c2cc(=O)c3cc(OCCOCC[18F])ccc3o2)cc1`, the Drug uptake was 2.75 % ID/g.

Regarding `CN(C)c1ccc(-c2cc(=O)c3cc(OCCOCCOCC[18F])ccc3o2)cc1`, the Drug uptake was 2.23 % ID/g.

A further data set relates to Blood. Kind of data set: Biodistribution in ddY mouse blood at 18.5 kBq, iv after 60 mins. Format: ADME, organism-based. The settings on record: in vivo, 1 h. The procedure, abridged: as §1
The compound `CN(C)c1ccc(-c2cc(=O)c3cc(OCC[18F])ccc3o2)cc1` returned a Drug uptake of 3.25 % ID/g.

With `CN(C)c1ccc(-c2cc(=O)c3cc(OCCOCC[18F])ccc3o2)cc1`, the Drug uptake is 2.94 % ID/g.

In the case of `CN(C)c1ccc(-c2cc(=O)c3cc(OCCOCCOCC[18F])ccc3o2)cc1`, the Drug uptake turned out to be 1.88 % ID/g.

The subject of the next data set is Blood. Nature of the data set: Biodistribution in ddY mouse blood at 18.5 kBq, iv after 30 mins. The class given is ADME, organism-based. The note with it: in vivo, 0.5 h. The procedure, abridged: as §1
Regarding `CN(C)c1ccc(-c2cc(=O)c3cc(OCC[18F])ccc3o2)cc1`, the Drug uptake came out at 2.53 % ID/g.

Take `CN(C)c1ccc(-c2cc(=O)c3cc(OCCOCC[18F])ccc3o2)cc1`: the Drug uptake was 2.5 % ID/g.

Compound `CN(C)c1ccc(-c2cc(=O)c3cc(OCCOCCOCC[18F])ccc3o2)cc1` registered a Drug uptake of 1.4 % ID/g.

For another data set, the system named is Blood. Kind of data set: Biodistribution in ddY mouse blood at 18.5 kBq, iv after 2 mins. The class given is ADME, organism-based. The note with it: in vivo. A digest of the protocol: as §1
`CN(C)c1ccc(-c2cc(=O)c3cc(OCC[18F])ccc3o2)cc1` came in with a Drug uptake of 2.8 % ID/g.

`CN(C)c1ccc(-c2cc(=O)c3cc(OCCOCC[18F])ccc3o2)cc1` returned a Drug uptake of 2.09 % ID/g.

In turn, `CN(C)c1ccc(-c2cc(=O)c3cc(OCCOCCOCC[18F])ccc3o2)cc1` yielded a Drug uptake of 2.35 % ID/g.

A further data set relates to Blood. Nature of the data set: Biodistribution in ddY mouse blood at 18.5 kBq, iv after 10 mins. The class given is ADME, organism-based. The note with it: in vivo. The procedure, abridged: as §1
As for `CN(C)c1ccc(-c2cc(=O)c3cc(OCC[18F])ccc3o2)cc1`, the Drug uptake is 2.71 % ID/g.

As for `CN(C)c1ccc(-c2cc(=O)c3cc(OCCOCC[18F])ccc3o2)cc1`, the Drug uptake is reported as 2.3 % ID/g.

Compound `CN(C)c1ccc(-c2cc(=O)c3cc(OCCOCCOCC[18F])ccc3o2)cc1` showed a Drug uptake of 1.5 % ID/g.

Target in the next data set: not listed separately
Nature of the data set: Displacement of [125I]DMFV from amyloid beta (1 to 42) aggregates.
Conditions: not given
A digest of the protocol:
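Aβ(1-42) aggregated at 0.25 mg/mL in 10 mM sodium phosphate with 1 mM EDTA, pH 7.4, 37 °C for 42 h. Competition: 0.02 nM [125I]DMFV, test compound at 0.2 pM–400 µM, and aggregates in 10% EtOH, incubated 3 h at room temperature. Bound ligand collected on GF/B filters and gamma-counted. IC50 taken from displacement curves; Ki by Cheng-Prusoff using DMFV Kd 12.3 nM.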
`Nc1ccc(-c2cc(=O)c3cc(OCCOCCF)ccc3o2)cc1` came in with an inhibition constant (Ki) of 321 nM.

Compound `CNc1ccc(-c2cc(=O)c3cc(F)ccc3o2)cc1` showed a Ki of 110 nM.

`CNc1ccc(-c2cc(=O)c3cc(OCCOCCOCCF)ccc3o2)cc1` registered an inhibition constant (Ki) of 45.1 nM.

Turning to `Nc1ccc(-c2cc(=O)c3cc(OCCOCCOCCF)ccc3o2)cc1`, the Ki was found to be 234 nM.

`CN(C)c1ccc(-c2cc(=O)c3cc(F)ccc3o2)cc1` had a Ki of 73.9 nM.

As to `Nc1ccc(-c2cc(=O)c3cc(OCCF)ccc3o2)cc1`, the inhibition constant (Ki) was determined as 234 nM.

The compound `CN(C)c1ccc(-c2cc(=O)c3cc(OCCOCCOCCF)ccc3o2)cc1` came in with an inhibitory constant (Ki) of 19.3 nM.

`CNc1ccc(-c2cc(=O)c3cc(OCCOCCF)ccc3o2)cc1` gave an inhibitory constant (Ki) of 54.5 nM.

`Nc1ccc(-c2cc(=O)c3cc(F)ccc3o2)cc1` showed an inhibition constant Ki of 260 nM.

`CN(C)c1ccc(-c2cc(=O)c3cc(OCCF)ccc3o2)cc1` had a Ki of 5.3 nM.

In the case of `CN(C)c1ccc(-c2cc(=O)c3cc(OCCOCCF)ccc3o2)cc1`, the affinity, expressed as Ki, was 14.4 nM.

`CNc1ccc(-c2cc(=O)c3cc(OCCF)ccc3o2)cc1` registered a Ki of 99 nM.

For another data set, the system named is Brain. Nature of the data set: Biodistribution in ddY mouse brain at 18.5 kBq, iv after 30 mins. The class given is ADME, organism-based. The settings on record: in vivo, 0.5 h. A digest of the protocol: as §1
For the compound `CN(C)c1ccc(-c2cc(=O)c3cc(OCC[18F])ccc3o2)cc1`, the Drug uptake turned out to be 1.89 % ID/g.

Consider `CN(C)c1ccc(-c2cc(=O)c3cc(OCCOCC[18F])ccc3o2)cc1`, for which the Drug uptake was found to be 2 % ID/g.

Consider `CN(C)c1ccc(-c2cc(=O)c3cc(OCCOCCOCC[18F])ccc3o2)cc1`, for which the Drug uptake is reported as 1.31 % ID/g.

The next data set deals with Brain. Nature of the data set: Biodistribution in ddY mouse brain at 18.5 kBq, iv after 60 mins. Format: ADME, organism-based. The settings on record: in vivo, 1 h. The procedure, abridged: as §1
Compound `CN(C)c1ccc(-c2cc(=O)c3cc(OCC[18F])ccc3o2)cc1` came in with a Drug uptake of 2.19 % ID/g.

Compound `CN(C)c1ccc(-c2cc(=O)c3cc(OCCOCC[18F])ccc3o2)cc1` came in with a Drug uptake of 2.13 % ID/g.

`CN(C)c1ccc(-c2cc(=O)c3cc(OCCOCCOCC[18F])ccc3o2)cc1` displayed a Drug uptake of 1.37 % ID/g.

A further data set has as its system Bone. Nature of the data set: Biodistribution in ddY mouse bone at 18.5 kBq, iv after 2 mins. The settings on record: in vivo. Format: ADME, organism-based, Bone element. The procedure, abridged: as §1
Compound `CN(C)c1ccc(-c2cc(=O)c3cc(OCC[18F])ccc3o2)cc1` displayed a Drug uptake of 2.02 % ID/g.

`CN(C)c1ccc(-c2cc(=O)c3cc(OCCOCC[18F])ccc3o2)cc1` registered a Drug uptake of 1.13 % ID/g.

`CN(C)c1ccc(-c2cc(=O)c3cc(OCCOCCOCC[18F])ccc3o2)cc1` yielded a Drug uptake of 1.53 % ID/g.

A further data set has as its system Bone. Kind of data set: Biodistribution in ddY mouse bone at 18.5 kBq, iv after 10 mins. Format: ADME, organism-based, Bone element. The note with it: in vivo. A digest of the protocol:
as §1
`CN(C)c1ccc(-c2cc(=O)c3cc(OCC[18F])ccc3o2)cc1` returned a Drug uptake of 2.83 % ID/g.

Compound `CN(C)c1ccc(-c2cc(=O)c3cc(OCCOCC[18F])ccc3o2)cc1` registered a Drug uptake of 1.65 % ID/g.

For `CN(C)c1ccc(-c2cc(=O)c3cc(OCCOCCOCC[18F])ccc3o2)cc1`, the Drug uptake stood at 2.38 % ID/g.

In a further data set the test system is Bone. Nature of the data set: Biodistribution in ddY mouse bone at 18.5 kBq, iv after 30 mins. The class given is ADME, organism-based, Bone element. The note with it: in vivo, 0.5 h. The procedure, abridged:
as §1
In turn, `CN(C)c1ccc(-c2cc(=O)c3cc(OCC[18F])ccc3o2)cc1` registered a Drug uptake of 4.51 % ID/g.

Consider `CN(C)c1ccc(-c2cc(=O)c3cc(OCCOCC[18F])ccc3o2)cc1`, for which the Drug uptake is 2.42 % ID/g.

`CN(C)c1ccc(-c2cc(=O)c3cc(OCCOCCOCC[18F])ccc3o2)cc1` gave a Drug uptake of 4.06 % ID/g.

Another data set relates to Bone. Nature of the data set: Biodistribution in ddY mouse bone at 18.5 kBq, iv after 60 mins. Format: ADME, organism-based, Bone element. The settings on record: in vivo, 1 h. The procedure, abridged: as §1
Regarding `CN(C)c1ccc(-c2cc(=O)c3cc(OCC[18F])ccc3o2)cc1`, the Drug uptake came to 6.21 % ID/g.

In the case of `CN(C)c1ccc(-c2cc(=O)c3cc(OCCOCC[18F])ccc3o2)cc1`, the Drug uptake is listed as 3.74 % ID/g.

In the case of `CN(C)c1ccc(-c2cc(=O)c3cc(OCCOCCOCC[18F])ccc3o2)cc1`, the Drug uptake came out at 5.21 % ID/g.

The species entered for another data set is Mus musculus. Nature of the data set: Binding affinity to amyloid beta (1 to 42) aggregates in Tg2576 mouse brain at 100 uM by fluorescent staining method. Format: tissue-based.
Conditions: not given
A digest of the protocol:
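Tg2576 transgenic mice (female, 20 months old) killed by decapitation under isoflurane; brains frozen in powdered dry ice and cut into 10 µm serial cryosections. Sections incubated with a 100 µM solution of fluorescent ligand in 50% ethanol, washed twice for 3 min in 50% ethanol, imaged by fluorescence microscopy (excitation 450–490 nm). Adjacent sections immunostained with anti-β-amyloid monoclonal antibody, DAB chromogen.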
Regarding `CN(C)c1ccc(-c2cc(=O)c3cc(OCCOCCOCCF)ccc3o2)cc1`, the result was Active.

On to `CN(C)c1ccc(-c2cc(=O)c3cc(OCCF)ccc3o2)cc1`, for which the outcome was Active.

For `CN(C)c1ccc(-c2cc(=O)c3cc(OCCOCCF)ccc3o2)cc1`, the result was Active.
